Compound activity from PubChem BioAssay.
Lipid droplet = inhibitors of hepatocyte lipid droplet formation, primary screen, imaging, high-throughput imaging, BODIPY stain | 0.4% of 240,000 active | inhibition, % at 6.5 µM | AML12 mouse hepatocytes, oleate lipid droplets;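 active = lipid droplet intensity inhibited by at least 50%, with more than 500 cells counted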
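Technique: fluorescence imaging, 20x objective, two fields per well / Assay system: AML12 hepatocytes (mouse) / Measure: % inhibition of lipid droplet signal / Doses: 6.5 µM single-point dosing / Incubation: overnight exposure / Reagent: 100 µM oleic acid challenge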
GRK2 inh = compounds blocking aptamer binding on GRK2 – biochemical, human GRK2, bead flow cytometry, HTS, primary screen | Beta-adrenergic receptor kinase 1 (Homo sapiens), P25098 | FAM-aptamer displacement from GRK2 | inhibition of aptamer binding, % at 10 µM | 0.59% of 330,000 active;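 active = inhibition of aptamer binding above 40%, roughly 3 SD of noise, on plates passing a quality check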;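 also: median bead fluorescence of bound FAM aptamer so fluorescent compounds give negative values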
Target sequence (P25098 whole entry, looked up): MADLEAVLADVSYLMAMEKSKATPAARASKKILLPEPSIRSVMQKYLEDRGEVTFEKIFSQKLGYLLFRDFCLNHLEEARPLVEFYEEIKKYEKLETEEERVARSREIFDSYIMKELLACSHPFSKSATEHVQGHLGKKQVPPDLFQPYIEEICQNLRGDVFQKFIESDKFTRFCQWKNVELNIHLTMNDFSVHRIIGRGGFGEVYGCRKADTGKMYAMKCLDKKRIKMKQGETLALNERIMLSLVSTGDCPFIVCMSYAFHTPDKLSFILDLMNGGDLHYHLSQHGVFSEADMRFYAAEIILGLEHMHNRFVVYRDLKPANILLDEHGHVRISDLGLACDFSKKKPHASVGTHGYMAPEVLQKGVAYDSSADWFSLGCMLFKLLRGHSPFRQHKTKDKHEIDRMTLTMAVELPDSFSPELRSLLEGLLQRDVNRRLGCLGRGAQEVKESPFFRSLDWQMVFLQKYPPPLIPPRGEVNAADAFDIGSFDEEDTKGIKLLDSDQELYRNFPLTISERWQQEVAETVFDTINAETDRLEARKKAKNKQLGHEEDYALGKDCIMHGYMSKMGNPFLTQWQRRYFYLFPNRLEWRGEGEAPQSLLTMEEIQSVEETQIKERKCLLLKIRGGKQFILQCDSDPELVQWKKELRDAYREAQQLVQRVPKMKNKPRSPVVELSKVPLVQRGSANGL
procasp3 activ = activators of human procaspase-3 D3A mutant, primary screen, biochemical, absorbance, PC-3 D3A mutant, single concentration. Caspase-3 (Homo sapiens), P42574. recombinant procaspase-3 D3A, Ac-DEVD-pNA absorbance 405 nm. activation, % at 8.5 µM. 0.11% of 330,000 active. AID 463141, 2010;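 active = activation above the mean of all tested compounds plus 3 SD, cut at about 21% in these data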;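 also: 0% = DMSO alone and 100% = DMSO wells spiked with extra 5 µM PC-3 D3A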
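Assay system – Procaspase-3 D3A mutant, all three cleavage aspartates alanine · Controls – DMSO-only low control, 5 µM PC-3 D3A high control · Schedule – 1 h compound preincubation, 2 h substrate hydrolysis at 25 °C · Signal – 405 nm absorbance of p-nitroaniline, reads at 0 and 120 min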
GASC-1 inh = inhibitors of GASC-1 histone demethylase, primary screen, biochemical, fluorescence, DELFIA europium; Lysine-specific demethylase 4C (Homo sapiens), Q9H3R0; GST-JMJD2C(1-420) H3K9me3 demethylation; inhibition, % at 2.35 µM; 0.069% of 330,000 active; AID 2099, 2009;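 active = more than half of a compound's replicate wells show inhibition beyond 50%, single wells judged on their own value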;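 also: signal counts dimethyl H3K9 product captured on neutravidin plate; 0% = median of DMSO wells and 100% = 0.3 times that DMSO median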
procasp7 counter = procaspase-7 activators, primary screen, counter-screen for procaspase-3 activator project, biochemical, absorbance, HTS, human | recombinant procaspase-7, Ac-DEVD-pNA absorbance 405 nm; D23A/D198A/D206A triple mutant, cannot self-cleave; scale: DMSO 0, 5 µM enzyme 100 | Caspase-7 (Homo sapiens), P55210 | activation, % at 8.5 µM | 0.093% of 330,000 active;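 active = percent activation above the screen-wide mean plus 3 SD, cut at about 25% in these data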
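Assay system: Uncleavable procaspase-7 mutant enzyme; Input: 2 µM procaspase-7 mutant as dispensed; Also added: DEVD-pNA substrate; Medium: Zinc-free HEPES pH 7.4 with 300 mM NaCl, 0.01% Triton X-100; Timing: 1 h compound preincubation, 2 h substrate cleavage, 25 °C; Measured by: Epi-absorbance of released pNA at 405 nm, two timepoints.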
VLA-4 inh = inhibition in human VLA-4 binding assay, primary screen, VLA-4 allosteric modulator project, MLPCN library, flow cytometry, VLA-4 expressing cells | Integrin alpha-4 (Homo sapiens), P13612 | ligand binding flow cytometry | inhibition, % (about 7 µM as worked out from the volumes in the protocol) | 0.2% of 330,000 active; in the data active = inhibition above about 50%
VLA-4 mod pick = retest of VLA-4 allosteric modulators, confirmation, cell-based, cherry-picked plates, U937, HUTS-21 LIBS antibody | shares compounds with VLA-4 inh | inhibition, % at 6.7 µM | 2% of 1,300 active | AID 2813, 2010 | U937 cells, HUTS-21 LIBS mAb binding, flow cytometry; LDV ligand present at threefold Kd; in the data active = inhibition above about 40%;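 also: 0% = ligand without compound and 100% = no ligand background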
The depositor's hits bear a star. In the library only some 1.3% were active in any assay of this set; here they are far more common.

Screening Cc1ccc(S(=O)(=O)N2CCCCC2)cc1NC(=O)c1cc(=O)[nH]c2ccccc12 returned GRK2 inh 1, procasp3 activ -2, GASC-1 inh 6, procasp7 counter -9 and VLA-4 inh 5.
O=C(N1CCOCC1)C12CCC3CC(CC(C3)C1)C2 was read as GRK2 inh 0, procasp3 activ 2, GASC-1 inh 8, procasp7 counter -4 and VLA-4 inh 7.
`Cc1ccc(NC(=O)c2cc(S(=O)(=O)N3CCCCC3)ccc2N2CCOCC2)cc1S(=O)(=O)N(C)C` gave VLA-4 mod pick 0.
Screening O=C(COC(=O)c1ccc(F)cc1)NCC1CCCCC1 returned GRK2 inh 0, procasp3 activ -3, GASC-1 inh -2, procasp7 counter 0, VLA-4 inh 51* and VLA-4 mod pick 0.
Screening CCOC(=O)C1Nc2ccc(Br)cc2C2C=CCC12 (stereo unspecified) returned Lipid droplet 2, GRK2 inh 0, procasp3 activ 6, GASC-1 inh -5, procasp7 counter -10 and VLA-4 inh 6.
For c1ccc(COc2ccc(OCCN3CCCCC3)cc2)cc1 the results were Lipid droplet 17, GRK2 inh 0, procasp3 activ 1, GASC-1 inh 3, procasp7 counter 8 and VLA-4 inh 4.
`CCOc1ccc(CCNC(=O)C2CCCN(c3ncnc4c3nc3n4CCCCC3)C2)cc1` (stereo unspecified) gave Lipid droplet 9, GRK2 inh 3, procasp3 activ 2, GASC-1 inh -9, procasp7 counter 5 and VLA-4 inh 10.
Screening CCC(C)NC(=O)c1ccccc1NC(=O)COc1ccc(OC)cc1 (stereo unspecified) returned Lipid droplet -1, GASC-1 inh -21 and VLA-4 mod pick 6.
`COc1ccc(/C=N/NC(=O)c2ccccc2O)cc1Cn1nnc2ccccc21` gave Lipid droplet -2, GRK2 inh 0, procasp3 activ 5, GASC-1 inh 9, procasp7 counter 3 and VLA-4 inh 4.
Screening CCc1nnc(NC(=O)c2cc(-c3ccccn3)nc3ccccc23)s1 returned Lipid droplet 5, GRK2 inh 0, procasp3 activ -2, GASC-1 inh 14, procasp7 counter 5 and VLA-4 inh 2.
For O=C(c1ccc2nc(N3CCOCC3)sc2c1)N1CCN(C(=O)c2ccco2)CC1 the results were GRK2 inh 0, procasp3 activ 10, GASC-1 inh -1, procasp7 counter -7, VLA-4 inh -5 and VLA-4 mod pick -6.
`COc1ccc(OCCN2CCOCC2)cc1` gave Lipid droplet -2, GRK2 inh 0, procasp3 activ 1, GASC-1 inh -2, procasp7 counter -6 and VLA-4 inh 8.
For Cc1ccc(CN2CCN(CCC(C)C)C(CCO)C2)s1 (stereo unspecified) the results were Lipid droplet 14, GRK2 inh 3, procasp3 activ 2, GASC-1 inh 20, procasp7 counter -2 and VLA-4 inh -4.
`CC(=O)c1c(C)[nH]c(C(=O)COC(=O)C2CC2)c1C` gave Lipid droplet 2, GRK2 inh 0, procasp3 activ 5, GASC-1 inh -8, procasp7 counter 0 and VLA-4 inh -4.
`CCCCc1nc2cc(C(=O)N3CCCCC3C(=O)OC)ccc2o1` (stereo unspecified) gave Lipid droplet -15, GRK2 inh 1, procasp3 activ -6, GASC-1 inh -7, procasp7 counter -1 and VLA-4 inh -3.
COc1ccc(C(=O)N=C2SC3CS(=O)(=O)CC3N2Cc2ccccc2)cc1OC (stereo unspecified) was read as Lipid droplet 8, GRK2 inh 0, procasp3 activ 0, GASC-1 inh 7, procasp7 counter 10 and VLA-4 inh -1.
`CN1CCN(NC(=O)Nc2cc(Cl)cc(Cl)c2)CC1` gave Lipid droplet -2, GRK2 inh 0, GASC-1 inh -6 and VLA-4 inh 16.
Screening Cc1ccc(S(=O)(=O)CCC(=O)OCc2ccc(S(=O)(=O)C(C)C)cc2)cc1 returned Lipid droplet 0, GRK2 inh 1, procasp3 activ -5, GASC-1 inh -3, procasp7 counter -2, VLA-4 inh 51* and VLA-4 mod pick 3.
`C/C(=N\Nc1ccc([N+](=O)[O-])cc1[N+](=O)[O-])c1cccnc1` gave Lipid droplet -6, GRK2 inh 2, procasp3 activ -3, GASC-1 inh -13, procasp7 counter -2, VLA-4 inh 45 and VLA-4 mod pick -18.
COc1ccc(S(=O)(=O)N2CCCCCC2)cc1N was read as Lipid droplet 7, GRK2 inh 0, procasp3 activ -2, GASC-1 inh -7, procasp7 counter -1 and VLA-4 inh 7.
Screening COc1ccc(-c2cc(C(=O)N/N=C/c3cccnc3)c3cc(C)cc(C)c3n2)cc1 returned Lipid droplet -18, GRK2 inh 0, GASC-1 inh 0 and VLA-4 inh -9.
For COc1ccc(OC)c(S(=O)(=O)N2CCN(C(=O)NC3CCCCC3)CC2)c1 the results were GRK2 inh 5, procasp3 activ 5, GASC-1 inh -9, procasp7 counter 11 and VLA-4 inh 17.
